Assay results: article PMC7473156 (European Journal of Medicinal Chemistry, 2020)
Entries after “also recorded” stand apart in the source; their conditions may differ.

Key:
[1] = tested on: HepG2 cells; assay: Cell death of HepG2 cells stably transfected with CYP3A4-EGFP or empty vector; format: cell-based, human; conditions: 15 μM, 24 h; for cell death of HepG2 cells: influence of cellular CYP3A4 overexpression: CYP3A4-EGFP versus vector
In short: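 HepG2 cells were lipofected with pcDNA3-CYP3A4-EGFP or pcDNA3-EGFP and kept in G418 (0.5 mg/mL) for four weeks; plasmid presence was confirmed by PCR. Cells were seeded at 0.1 × 10^6 per well, adhered overnight, then exposed to 15 μM for 24 h. Propidium iodide (5 μg/mL in PBS) staining was read by flow cytometry without FSC/SSC gating. Specific cell death was calculated against control. Mean ± SEM, three independent experiments.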

[2] = tested on: VCR-R CEM cells; assay: Western blot analysis of VCR-R CEM cell lysates; format: cell-based, human; conditions: 5 μM, 24 h
In short: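 VCR-R CEM cells were seeded at 2 × 10^6 per well 4 h before treatment with DMSO or 5 μM compound for 24 h. Lysates were made in RIPA, separated by SDS-PAGE and transferred to PVDF. Blots were probed for p-Akt (Ser473), total Akt, PARP, Bcl-xL and Mcl-1 (1:1000) and detected by chemiluminescence, with stain-free total protein as loading control.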

[3] = tested on: VCR-R CEM cells; assay: Mitochondrial membrane potential; format: cell-based, human; conditions: 24 h
In short: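 VCR-R CEM cells were seeded at 0.125 × 10^6 per well 4 h before 24 h exposure to 5 μM compound or DMSO. JC-1 (1 μg/mL) was applied for 1 h before harvest, with elacridar (5 μM) present […]. Cells were washed, resuspended in PBS and read by flow cytometry as the red/green fluorescence shift.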

[4] = tested on: HepaRG™ cells; assay: Toxicity to differentiated HepaRG cells without transfection; format: cell-based, human; conditions: 24 h, compared with tetrandrine; for cell viability of HepaRG cells: 10 μM; for toxicity to HepaRG cells (cell viability): 20 μM
In short: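 HepaRG cells were differentiated in Williams' E with GlutaMAX and Maintenance/Metabolism supplement, then exposed to compound for 24 h. Viability was read by CellTiter-Blue and normalised to vehicle control. Mean ± SEM, three independent experiments.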

[5] = tested on: CYP3A4 overexpressing HepaRG™ cells; format: cell-based, human; conditions: 10 μM, 24 h
In short: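 HepaRG cells were differentiated in Maintenance/Metabolism medium, then lipofected with pcDNA3-CYP3A4-EGFP or pcDNA3-EGFP 16 h before treatment. Exposure was 10 μM for 24 h. Cell death was read by propidium iodide staining (5 μg/mL in PBS) and flow cytometry, with no FSC/SSC gating. Specific cell death was calculated against control. Mean ± SEM, three independent experiments.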

[6] = tested on: human umbilical vein endothelial cells (HUVECs); assay: HUVEC viability; format: cell-based; conditions: 10 μM, 24 h, compared with tetrandrine
In short: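 HUVECs were cultured in ECGM with 10% FCS and antibiotics/antimycotic, for at most six passages. They were seeded at […], adhered overnight, then exposed to 1, 5 or 10 μM for 24 h. Viability was read by CellTiter-Blue, with fluorescence normalised to vehicle. Mean ± SEM, three independent experiments.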

[7] = tested on: HepG2 cells; assay: Western blot analysis of HepG2 cells; format: cell-based, human; conditions: 5 μM, 48 h
In short: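 HepG2 cells were seeded at 0.5 × 10^6 per well, adhered overnight, then treated with DMSO or 5 μM compound for 24 or 48 h. Cells were lysed in RIPA, run on SDS-PAGE and transferred to PVDF. Blots were probed with p-Akt (Ser473), total Akt, PARP, Bcl-xL and Mcl-1 antibodies (1:1000) and detected by chemiluminescence, with stain-free total protein as loading control.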

[8] = target: P-gp (Homo sapiens, UniProt P08183); assay: Calcein-AM retention assay in P-gp overexpressing VCR-R CEM cells; format: cell-based; conditions: 0.1 and 1 μM
In short: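 VCR-R CEM cells were loaded with calcein-AM (200 nM) plus test compound (0.1 or 1 μM) for 30 min at 37 °C. After a wash, they were kept without calcein-AM for a further 60 min at 37 °C, then analysed by flow cytometry. Geometric mean fluorescence intensity was normalised to the calcein-AM-only control.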

[9] = tested on: VCR-R CEM cells; assay: Apoptosis assay in combination with vincristine; format: cell-based, human; conditions: 1 μM compound with varying doses of VCR, 48 h
[10] = tested on: VCR-R CEM cells; assay: Cell proliferation assay; format: cell-based, human; conditions: 48 h, relative proliferation at 10 μM and IC50
In short: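 VCR-R CEM cells (RPMI 1640, 10% FCS) were seeded at 0.02 × 10^6 per well and rested 4 h. Metabolic activity read at that point served as the zero value. Compound exposure was 48 h, with CellTiter-Blue added 2 h before the end and fluorescence read at 590 nm. IC50 was obtained by nonlinear regression; relative proliferation was also taken at 10 μM.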

[11] = tested on: peripheral blood mononuclear cells (PBMCs); assay: PBMC cell death; format: cell-based, human; conditions: 5 and 10 μM, 48 h, compared with RMS3 and RMS5
In short: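 PBMCs were isolated from anticoagulated healthy-donor blood on a Ficoll density gradient and kept in RPMI 1640 with 20% FCS and penicillin/streptomycin. Treatment started 4 h after seeding and lasted 48 h. Cells were stained with propidium iodide (5 μg/mL in PBS) and read by flow cytometry, with debris excluded and PI-positive cells counted.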

Sequence of P-gp (P08183 whole entry): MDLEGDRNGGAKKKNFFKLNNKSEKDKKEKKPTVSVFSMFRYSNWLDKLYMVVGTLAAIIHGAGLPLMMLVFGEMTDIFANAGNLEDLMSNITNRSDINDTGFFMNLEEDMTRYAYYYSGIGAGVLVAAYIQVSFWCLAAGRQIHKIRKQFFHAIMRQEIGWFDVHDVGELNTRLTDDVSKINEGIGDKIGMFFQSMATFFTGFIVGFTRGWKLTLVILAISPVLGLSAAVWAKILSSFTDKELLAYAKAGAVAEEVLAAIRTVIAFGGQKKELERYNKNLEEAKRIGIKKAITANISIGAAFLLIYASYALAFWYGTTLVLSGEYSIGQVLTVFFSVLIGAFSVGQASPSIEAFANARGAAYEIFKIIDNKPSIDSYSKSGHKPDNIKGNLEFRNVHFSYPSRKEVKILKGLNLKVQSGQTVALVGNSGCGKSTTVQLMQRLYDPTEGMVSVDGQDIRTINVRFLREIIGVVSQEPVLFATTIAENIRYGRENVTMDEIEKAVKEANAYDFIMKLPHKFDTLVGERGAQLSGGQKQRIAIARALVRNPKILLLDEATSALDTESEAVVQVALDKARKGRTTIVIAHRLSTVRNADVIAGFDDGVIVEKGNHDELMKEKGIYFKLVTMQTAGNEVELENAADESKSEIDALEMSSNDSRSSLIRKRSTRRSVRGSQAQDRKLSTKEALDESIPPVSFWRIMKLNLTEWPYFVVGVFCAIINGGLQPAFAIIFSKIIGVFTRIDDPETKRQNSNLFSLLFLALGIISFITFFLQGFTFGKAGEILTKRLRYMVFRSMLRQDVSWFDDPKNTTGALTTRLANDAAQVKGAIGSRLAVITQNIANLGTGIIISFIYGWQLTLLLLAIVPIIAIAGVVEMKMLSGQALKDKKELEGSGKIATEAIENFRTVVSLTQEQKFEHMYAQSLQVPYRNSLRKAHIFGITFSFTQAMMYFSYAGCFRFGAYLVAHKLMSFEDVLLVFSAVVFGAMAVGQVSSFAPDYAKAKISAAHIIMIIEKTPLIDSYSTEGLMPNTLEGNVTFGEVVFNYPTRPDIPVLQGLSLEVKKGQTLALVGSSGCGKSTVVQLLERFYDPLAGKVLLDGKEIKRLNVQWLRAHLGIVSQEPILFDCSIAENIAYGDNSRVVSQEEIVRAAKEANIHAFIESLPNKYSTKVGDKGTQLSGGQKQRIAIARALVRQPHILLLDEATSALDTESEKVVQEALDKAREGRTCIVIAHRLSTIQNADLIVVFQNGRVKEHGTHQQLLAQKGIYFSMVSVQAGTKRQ

`COc1cc2c3cc1Oc1c(OC)c(OC)cc4c1C(Cc1cccc(c1)Oc1ccc(cc1)CC3N(C)CC2)N(C)CC4` (racemic) [RMS1, (±)-12-Desmethoxytetrandrine and –isotetrandrine] was tested, and the “cytotoxicity against HepG2 cells in comparison to tetrandrine” value (from here on “cytotoxicity against HepG2 cells”) [1] was “generally increased cytotoxicities”, the PARP cleavage [2] was “detected” and the “mitochondrial membrane potential ΔΨm (JC-1 shift towards green fluorescence)” value [3] was “no such an effect”.
In the case of `COc1cc2c3cc1Oc1c(OC)c(OC)cc4c1C(Cc1cccc(c1)Oc1ccc(cc1)CC3N(C)CC2)N(C)CC4` (racemic) [RMS2, (±)-12-Desmethoxytetrandrine and –isotetrandrine], the “cell viability of HepaRG cells” value [4] is reported as “strongly decreased cell viability”, the “toxicity to HepaRG cells (cell viability)” value (shortened to “toxicity to HepaRG cells”) [4] is reported as “significantly more toxic to HepaRG™ cells than tetrandrine” and the “cell death of CYP3A4 overexpressing HepaRG cells versus empty vector” value [5] is reported as “strongest effect on cell viability”. For the same molecule, the “cytotoxicity against HepG2 cells” value [1] was “generally increased cytotoxicities”.
For `COc1cc2c3cc1Oc1c(OC)c(OC)cc4c1C(Cc1ccc(OC(F)(F)F)c(c1)Oc1ccc(cc1)CC3N(C)CC2)N(C)CC4` (racemic) [RMS3, (±)-12-Desmethoxy-12-trifluoromethoxytetrandrine and –isotetrandrine], the “cytotoxicity against HepG2 cells” value [1] was “generally increased cytotoxicities; also recorded: strongly increased cytotoxicites”, the PARP cleavage [2] was “detected” and the “viability of HUVECs” value [6] was “slightly stronger effect on the viability of HUVECs than tetrandrine”.
With `COc1cc2c3cc1Oc1c(OC)c(OC)cc4c1C(Cc1ccc(OC(F)(F)F)c(c1)Oc1ccc(cc1)CC3N(C)CC2)N(C)CC4` (racemic) [RMS4, (±)-12-Desmethoxy-12-trifluoromethoxytetrandrine and –isotetrandrine] the “cell viability of HepaRG cells” value [4] was “slightly”, the “toxicity to HepaRG cells” value [4] was “significantly more toxic to HepaRG™ cells than tetrandrine” and the “cytotoxicity against HepG2 cells” value [1] was “generally increased cytotoxicities”. For the same molecule, the PARP cleavage [2] was “detected” and the p-Akt levels [7] was “reduced”.
In the case of `COc1cc2c3cc1Oc1c(OC)c(OC)cc4c1C(Cc1cc(cs1)Oc1ccc(cc1)CC3N(C)CC2)N(C)CC4` (racemic) [RMS5, (±)-Ring C thiophene analogues of tetrandrine and –isotetrandrine], the “cytotoxicity against HepG2 cells” value [1] is reported as “generally increased cytotoxicities; also recorded: strongly increased cytotoxicites”, the “expression of Bcl-XL and Mcl-1” value [7] is reported as “slightly diminished” and the p-Akt levels [7] is reported as “reduced”.
For `COc1cc2c3cc1Oc1c(OC)c(OC)cc4c1C(Cc1cc(cs1)Oc1ccc(cc1)CC3N(C)CC2)N(C)CC4` (racemic) [RMS6, (±)-Ring C thiophene analogues of tetrandrine and –isotetrandrine], the “toxicity to HepaRG cells” value [4] was “significantly less toxic than tetrandrine”, the “prevention of efflux of calcein-AM (P-gp inhibition)” value [8] was “inhibition of P-gp” and the “sensitization of VCR-R CEM cells to vincristine (apoptosis)” value (“sensitization of VCR-R CEM cells” below) [9] was “successfully sensitized VCR-R CEM cells to VCR”. The “inhibition of proliferation of VCR-R CEM cells” value [10] was “nearly inactive; also recorded: no direct effect on proliferation” and the “mitochondrial membrane potential ΔΨm (JC-1 shift towards green fluorescence)” value [3] was “no such an effect”.
`COc1cc2c3cc1Oc1c(OC)c(OC)cc4c1C(Cc1ccc(Cl)c(c1)Oc1ccc(cc1)CC3N(C)CC2)N(C)CC4` (racemic) [RMS7, (±)-12-Desmethoxy-12-chlorotetrandrine and –isotetrandrine] was tested, and the “cytotoxicity against HepG2 cells” value [1] was “generally increased cytotoxicities” and the “mitochondrial membrane potential ΔΨm (JC-1 shift towards green fluorescence)” value [3] was “no such an effect”.
For `COc1cc2c3cc1Oc1c(OC)c(OC)cc4c1C(Cc1ccc(Cl)c(c1)Oc1ccc(cc1)CC3N(C)CC2)N(C)CC4` (racemic) [RMS8, (±)-12-Desmethoxy-12-chlorotetrandrine and –isotetrandrine], the “cell viability of HepaRG cells” value [4] was “slightly”, the “toxicity to HepaRG cells” value [4] was “significantly more toxic to HepaRG™ cells than tetrandrine” and the “cytotoxicity against HepG2 cells” value [1] was “generally increased cytotoxicities”. The “sensitization of VCR-R CEM cells” value [9] was “most potent analogue as it significantly increased apoptosis at 0.01 μM VCR” and the PARP cleavage [2] was “detected”.
For `COc1cc2c3cc1Oc1c(OC)c(OC)cc4c1C(CCCCOc1ccc(cc1)CC3N(C)CC2)N(C)CC4` (racemic) [RMS9, (±)-Ring C propylidene analogues of tetrandrine and –isotetrandrine], the “toxicity to HepaRG cells” value [4] was “significantly less toxic than tetrandrine”, the “prevention of efflux of calcein-AM (P-gp inhibition)” value [8] was “strongly reduces it” and the “sensitization of VCR-R CEM cells” value [9] was “all but RMS9 and RMS10 were able to sensitize”. The “inhibition of proliferation of VCR-R CEM cells” value [10] was “nearly inactive” and the “mitochondrial membrane potential ΔΨm (JC-1 shift towards green fluorescence)” value [3] was “no such an effect”.
In the case of `COc1cc2c3cc1Oc1c(OC)c(OC)cc4c1[C@@H](Cc1ccc(O)c(c1)Oc1ccc(cc1)C[C@@H]3N(C)CC2)N(C)CC4` [berbamine, reference compound], the “cell death of HepG2 cells: influence of cellular CYP3A4 overexpression” value [1] is reported as “not significantly increased”.
`COc1cc2c(cc1OC)[C@@H](Cc1ccc(Oc3cc(C[C@@H]4c5cc(OC)c(OC)cc5CCN4C)ccc3O)cc1)N(C)CC2` [dauricine, reference compound] was tested, and the “cell death of HepG2 cells: influence of cellular CYP3A4 overexpression” value [1] was “not significantly increased”.
With `COc1ccc2cc1Oc1ccc(cc1)C[C@H]1c3cc(c(OC)cc3CCN1C)Oc1c(OC)c(OC)cc3c1[C@H](C2)N(C)CC3` [tetrandrine, reference compound] the “mitochondrial membrane potential ΔΨm (JC-1 shift towards green fluorescence)” value [3] was “no such an effect” and the “percentage of dead PBMCs” value [11] was “highest percentage of dead PBMCs”.
